PKA-R1A act: PKA-R1A complex activation; P00514+P68181; AID 504707; activation, % at 11.4 µM; PKA-R1A dissociation, Cy5-IP20 fluorescence polarization; scaled: DMSO 0%, 113 µM cGMP 100%; actives 0.083% (n = 340,000);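 active means percent activation above the mean of all tested compounds plus 3 SD, cut at about 19% in these data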;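 further: higher means more PKAc released from R1A so a rise in polarization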
UCH37 inh: inhibitors of human deubiquitinating enzyme UCH37. Q9Y5K5. purified proteasome/UCH37, Ub-AMC cleavage fluorescence. inhibition, % (test concentration not listed). actives 0.33% (n = 330,000). AID 588478;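 active means mean inhibition over replicate wells above about 20%, limit read from the data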;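 further: 0% = compound-free wells with enzyme and 100% = wells lacking proteasome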
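Material: human UCH37 enzyme supplied as purified proteasome complex / Amount: 0.15 nM proteasome as dispensed / Buffer or medium: pH 7.4 Tris-HCl (50 mM) with ovalbumin, ATP-MgCl2, DTT / Times: preincubation 30 min, reaction 25 min, room temperature / Technique: AMC fluorescence from Ub-AMC cleavage, excitation 355 nm, emission 460 nm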
CTSL1 counter: blocks F. hepatica cathepsin L1 in PFM18AAP counter-screen. recombinant F. hepatica cathepsin L1, Z-Leu-Arg-MCA fluorescence. inhibition, % at 5.96 µM. actives 0.49% (n = 300,000). AID 1906;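 active means inhibition above the mean of all tested compounds plus 3 SD, set per screening campaign, cut at about 17% in these data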;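 further: 0% = plate median of test compound wells and 100% = 1 µM Z-Phe-Ala-diazomethylketone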
aDG glyco up: increases alpha dystroglycan glycosylation | Pro5-aDG cells, alpha-DG glycosylation AlphaScreen (IIH6); 0% Pro5, 100% B10-LARGE cell signal | activation, % at 10 µM | actives 0.22% (n = 360,000) | AID 624168;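 active means activation of at least 8% versus controls, or a plate z-score of at least 8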;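 further: Pro5 are CHO cells carrying HIG-tagged alpha-DG that lacks glycosylation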
PKA-R2B activ: PKA-R2B complex activation. P22694+P31323. PKA-R2B holoenzyme dissociation, Cy5-IP20 fluorescence polarization; R2B truncated from residue 108, S112A mutant; 0% DMSO only, 100% 113 µM cGMP. activation, % at 11.4 µM. actives 0.079% (n = 340,000);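 active means activation above a cutoff set at the mean over all compounds plus 3 SD, cut at about 18% in these data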;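 further: higher means more holoenzyme dissociation and a rise in polarization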
Target sequence (P31323 whole entry, looked up, other chains not shown, the tested form may be a part): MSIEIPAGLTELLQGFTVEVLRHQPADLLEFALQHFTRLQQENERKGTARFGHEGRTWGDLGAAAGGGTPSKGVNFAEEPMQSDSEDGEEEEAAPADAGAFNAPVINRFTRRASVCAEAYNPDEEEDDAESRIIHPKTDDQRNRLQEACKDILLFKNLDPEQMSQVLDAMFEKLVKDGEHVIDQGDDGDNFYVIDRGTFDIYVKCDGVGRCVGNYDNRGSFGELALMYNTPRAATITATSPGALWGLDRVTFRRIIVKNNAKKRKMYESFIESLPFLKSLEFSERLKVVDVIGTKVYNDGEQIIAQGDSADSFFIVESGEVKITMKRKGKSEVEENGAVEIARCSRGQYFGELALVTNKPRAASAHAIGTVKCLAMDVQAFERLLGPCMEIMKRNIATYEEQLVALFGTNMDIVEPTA
Starred values were filed as active, the others as inactive; x = no result shown. Shown are actives, neighbours in structure and some others; about 0.94% of the full set was active somewhere.

SMILES	PKA-R1A act	UCH37 inh	CTSL1 counter	aDG glyco up	PKA-R2B activ
CCOC(=O)CC(C#N)c1cn(C)c2ccccc12 (centres undefined)	-9.3	-1.9	28.2*	0.4	5.6
CCOC(=O)C1=C(N)OC(CCl)=C(C#N)C1c1ccsc1 (centres undefined)	-15.2	-1.4	60.1*	-0.1	-4.5
CCOc1ccccc1NC(=O)c1ccc2c(c1)C(=O)N(CC1CCCO1)C2=O (centres undefined)	-13.6	-1.8	17.5*	0.1	-4.0
Cc1ccc(C(=O)Nc2nnc(S(=O)(=O)N3CCOCC3)s2)cc1	2.3	-0.1	0.4	0.1	-1.3
C[N+](C)(C)c1ccc(C=NNc2nc(Cl)c(C#N)c(Cl)c2Cl)cc1	x	11.5	x	x	x
CC(=NNc1nc(C)cc(C)n1)c1ccc(N2CCOCC2)cc1	x	6.4	x	x	x
CCOC(=O)c1ccc(NC(=NS(=O)(=O)c2ccccc2C)c2ccccc2)cc1	x	0.5	x	x	x
O=C(COC(=O)c1cccc2c1C(=O)c1ccccc1C2=O)NC1CCCCC1	9.6	3.5	11.1	2.3	-7.5
CC(C)CNC(=O)c1cccc(NC(=O)COc2cccc([N+](=O)[O-])c2)c1	3.6	2.3	-2.5	0.2	-1.5
CCOc1ccc(S(=O)(=O)NCCC(=O)NCC(c2ccc(F)cc2)N2CCOCC2)cc1 (centres undefined)	4.5	0.6	18.1*	-0.2	-8.8
CC1(C)CC(=O)C2=C(C1)c1c(ccc3ccccc13)NC2c1ccc(Br)o1 (centres undefined)	0.4	-36.4	57.2*	1.3	-6.0
Cc1c(C=NNC(=O)c2cc(Br)ccc2O)c(=O)n(C)c(=O)n1C	x	10.6	x	x	x
CCOC(=O)C1=C(C)N=c2sc(=Cc3cccc(OCC(=O)O)c3)c(=O)n2C1c1ccccc1 (centres undefined)	x	9.6	x	x	x
COCc1cc(C)nc(OCC(=O)NN=Cc2ccc(-c3cc([N+](=O)[O-])ccc3C)o2)c1C#N	x	13.5	x	x	x
Cc1ccccc1C(=O)N/N=C/c1ccc([N+](=O)[O-])s1	-5.9	x	0.8	3.6	-5.4
O=C(COC(=O)CNC(=O)c1ccc(Cl)cc1Cl)Nc1ccc(N2CCOCC2)cc1	-1.6	2.3	17.3*	0.5	-5.4
COC(=O)c1ccc(C2/C(=C(\O)c3cccc(OC)c3)C(=O)C(=O)N2CCCN2CCOCC2)cc1 (centres undefined)	0.5	6.5	0.1	2.4	-6.3
O=C(Cc1ccccc1)N/N=C/c1ccc([N+](=O)[O-])s1	-3.8	x	-1.7	2.7	-8.0
Cc1cccc(C(=O)Oc2c(Br)cc(Br)cc2C=NNC(=O)c2ccncc2)c1	x	0.9	x	x	x
CCc1cccc(CC)c1NC(=S)/C(=C(\[O-])c1ccc(Cl)s1)[n+]1ccccc1	-2.2	5.9	34.2*	0.0	2.1
Cc1ccc(C)c(S(=O)(=O)/N=C2\C=C(NS(=O)(=O)c3ccccc3)C(=O)c3ccccc32)c1	-1.6	x	3.5	0.2	-3.2
COc1ccc(C=NNC(=O)c2ccccc2O)cc1Cn1cc(Cl)cn1	x	-50.2	x	x	x
CCOC(=O)N1CCN(C(=O)c2ccc3c(=O)n4c(nc3c2)CCCCC4)CC1	x	28.7*	-1.2	x	x
CCN(CC)S(=O)(=O)c1ccc(N2CCCC2)c(NC(=O)CC(C)(C)C)c1	-4.7	5.8	19.8*	0.1	-19.2
Cc1csc(N/N=C/c2ccc([N+](=O)[O-])cc2)n1	-4.0	x	-2.1	0.0	0.1
SMILES	PKA-R1A act	UCH37 inh	CTSL1 counter	aDG glyco up	PKA-R2B activ
COC(=O)CSc1cc([N+](=O)[O-])ccc1NC(=O)OC	-0.4	5.4	18.6*	0.8	-10.5
CCCCC[n+]1ccn(C2=C([O-])c3ccccc3C(=O)/C2=N\S(=O)(=O)c2ccc(Br)cc2)c1	-5.1	6.7	0.0	5.8*	-8.1
CCCCNC(=O)[C@H]1C[C@H]1[C@@H](O)[C@H](CO)NC(=O)[C@H](CC(C)C)NC(=O)OC(C)(C)C	1.4	4.2	43.6*	-0.2	4.7
Cc1ccccc1C(=O)N(C)Cc1ccccc1	-7.6	2.4	16.8*	-0.2	7.1
Cc1ccc(Nc2ccc(C(N)=O)cc2[N+](=O)[O-])cc1C	-0.5	26.5*	-4.0	0.5	-7.9
Cc1ccc(C(=O)C2=C(O)C(=O)N(Cc3ccco3)C2c2cccc(Br)c2)o1 (centres undefined)	-6.6	x	18.1*	-0.7	3.7
Cc1ccc(S(=O)(=O)N(C)C)cc1NC(=O)Nc1ccccc1	-6.1	7.0	4.0	-0.2	5.2
NC(Cc1ccccc1Sc1ccccc1)=NO	x	3.9	x	x	x
Cn1c(=O)c(C(=O)COc2ccc(F)cc2Cl)c(N)n(Cc2ccccc2)c1=O	-2.3	-2.5	31.3*	0.7	-10.5
CC(=NNC(=O)c1ccncc1)c1ccc2c(c1)OCO2	x	7.5	x	x	x
COc1cccc(/C=C2\N=C(C3CCCCC3)OC2=O)c1OC	-6.3	-0.7	19.8*	-0.1	-5.4
COC(=O)c1ccc(C(=O)OC)c(NC(=O)CN(c2ccccc2)S(=O)(=O)N(C)C)c1	-0.1	-6.6	37.1*	-0.2	-11.2
COc1ccc(S(=O)(=O)N(C(=O)c2ccco2)c2cc3sc(=O)oc3c3ccccc23)cc1	6.9	3.5	0.2	7.6*	-5.6
O=[N+]([O-])c1ccc2c(c1)N([O-])C1(CCCCC1)[N+]2=O	x	51.5*	x	x	x
COc1ccc(-c2sc3ccccc3c2-c2ccc(OCCN(C)C)cc2)cc1	2.5	-0.1	x	4.0	-5.0
Cc1ccc(S(=O)(=O)ON=C2CCCc3occc32)cc1	x	3.0	x	x	x
c1ccc(Cc2nnc3sc(-c4ccncc4)nn23)cc1	-4.4	1.1	-4.6	-0.2	-0.8
O=c1[nH]n2c(=O)c3c([nH]c2c1N=Nc1cccc(Cl)c1)CCC3	-8.4	18.0	2.3	-0.2	-5.1
Cc1cc(C)n2[nH]c(=O)c(N=Nc3ccc(S(N)(=O)=O)cc3)c2n1	-14.2	24.6*	3.8	0.0	-5.3
Cc1ccc(CNC(=O)c2cc(-c3ccccc3)n(Cc3cc(C)no3)n2)cc1	-24.7	23.5*	1.0	0.1	-4.5
CCC(=O)Nc1ccc(NC(=O)CSc2nnnn2-c2ccc3c(c2)OCCO3)cc1	-5.2	2.2	0.7	-0.5	-3.0
N#CC1=C(N)NC(SCc2ccccc2)=C(C#N)C12CCCC2	4.0	20.7*	1.9	-0.2	-2.0
Cc1ccc(S(=O)(=O)Nc2ccc(Br)cc2C(NCC(=O)O)c2ccccc2)cc1 (centres undefined)	-20.2	1.2	1.0	-0.2	-20.1
CC(C)CC(NS(=O)(=O)c1ccc2c(c1)oc(=O)n2C)C(=O)N1CC=C(c2ccccc2)CC1 (centres undefined)	-1.8	3.8	77.5*	0.4	4.8
O=C1CC(C(=O)Nc2ccc(Cl)c(Cl)c2)S/C(=N\N=Cc2ccco2)N1 (centres undefined)	x	4.3	x	x	x
CCc1ccc(Nc2ccc(C(N)=O)cc2[N+](=O)[O-])cc1	-5.8	8.6	2.1	1.0	2.8
Nc1ccc(C(=O)NN=Cc2cc(N=Nc3cccc4ccccc34)ccc2O)cc1	x	6.6	x	x	x
O=C1c2ccccc2C(=O)N1Cc1cc(Cl)c(O)c([N+](=O)[O-])c1	-6.5	5.4	-3.3	-0.1	2.7
C/C=C\C=C/C(=O)Nc1cccc(C2=NOC3(C2)C[C@@H](C(N)=O)N(C(=O)[C@H]2CCC(=O)N2)C3)c1 (some centres undefined)	-4.4	-1.1	19.8*	-0.1	-5.4

Screening results: PubChem, several laboratories
